ChEMBL document CHEMBL1131155, “Design of new topoisomerase II inhibitors based upon a quinobenzoxazine self-assembly model” (J Med Chem, 1998)

How the values were obtained:
B16 = assay: The compound was tested for the concentration to inhibit 50% of B16 murine melanoma cells.; assay type: functional, cell-based; conditions: Mus musculus
How it was run: (§1)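 Exponentially growing cells seeded on day 0. Graded compound concentrations added in duplicate on day 1, then incubated at 37 °C. MTT (1 mg/mL in PBS) given for 4 h at 37 °C and formazan dissolved in 0.4 N HCl/isopropanol. Absorbance read at 570 nm against a 630 nm reference. IC50 derived from the dose-response curve.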

DU-145 = assay: The compound was tested for the concentration to inhibit 50% of DU-145 prostate cells.; assay type: functional, cell-based; conditions: Homo sapiens; how it was run: as §1
HT-29 = assay: The compound was tested for the concentration to inhibit 50% of HT-29 colon cells.; assay type: functional, cell-based; conditions: Homo sapiens; how it was run: as §1
NCI-H226 = assay: The compound was tested for the concentration to inhibit 50% of H226 non-small cell lung cells.; assay type: functional, cell-based; conditions: Homo sapiens; how it was run: as §1
Raji = assay: The compound was tested for the concentration to inhibit 50% of Raji lymphoma cells.; assay type: functional, cell-based; conditions: Homo sapiens; how it was run: as §1
DNA topoisomerase II = DNA topoisomerase II (Homo sapiens, UniProt P11388+Q02880); assay: Inhibition of topoisomerase II as conversion of catenated to decatenated KDNA; assay type: protein assay
How it was run: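 kDNA (0.25 μg) preincubated 10 min with varied compound levels in 50 mM Tris-HCl pH 8, 120 mM KCl, 10 mM MgCl₂, 0.5 mM ATP and DTT. Then 2 units human topo II (170-kDa form) added, 37 °C for 30 min. Stopped with sarkosyl stop buffer. Products resolved on 1% agarose with ethidium bromide and quantified by fluorescence scanning.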

MDA-MB-231 = assay: The compound was tested for the concentration to inhibit 50% of MDA-231 breast cancer cell lines.; assay type: functional, cell-based; conditions: Homo sapiens; how it was run: as §1
Nucleic Acid = assay: Tested for the DNA unwinding concentration that causes a shift of the topoisomers from the original to the middle position between the relaxed and the supercoiled bands.; assay type: functional
How it was run: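 Supercoiled pHOT1 DNA (0.25 μg) relaxed with 5 units topo I, 37 °C for 30 min. Drug at various concentrations then added and incubated a further 30 min. Stopped with 1% SDS, proteinase K treatment at 56 °C, and chloroform-isoamyl alcohol extraction. Topoisomers run on 1% agarose in TPE with 0.2 μg/mL chloroquine, 10 V for 20 h. Gel post-stained with ethidium and scanned.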

Row | SMILES | IC50 (B16) | IC50 (DU-145) | IC50 (HT-29) | IC50 (NCI-H226) | IC50 (Raji) | IC50 (DNA topoisomerase II) | IC50 (MDA-MB-231) | DNA unwinding concentration (Nucleic Acid)
1 | NC1CCN(c2c(F)cc3c(=O)c(C(=O)O)cn4c3c2Oc2cc3ccccc3cc2-4)C1 (stereo unspecified) | 0.1 µM | 0.025 µM | 0.028 µM | 0.004 µM | 0.038 µM | 0.77 µM | 0.023 µM | 
2 | N[C@H]1CCN(c2c(F)cc3c(=O)c(C(=O)O)cn4c3c2Oc2cc3ccccc3cc2-4)C1 | 0.02 µM | 0.03 µM | 0.023 µM | 0.014 µM | 0.029 µM | 0.44 µM | 0.01 µM | 13 µM
3 | N[C@H]1CCN(c2c(F)cc3c(=O)c(C(=O)O)cn4c3c2Oc2ccc3ccccc3c2-4)C1 | 0.13 µM | 0.14 µM | 0.27 µM | 0.13 µM | 0.082 µM | 0.72 µM | 0.19 µM | 19 µM
4 | NC1CCN(c2c(F)cc3c(=O)c(C(=O)O)cn4c3c2Oc2ccc3ccccc3c2-4)C1 (stereo unspecified) | 0.44 µM | 0.2 µM | 0.18 µM | 0.14 µM | 0.086 µM | 0.77 µM | 0.15 µM | 
5 | N[C@H]1CCN(c2c(F)cc3c(=O)c(C(=O)O)cn4c3c2Oc2ccccc2-4)C1 | 0.17 µM | 0.16 µM | 0.16 µM | 0.09 µM | 0.05 µM | 0.51 µM | 0.16 µM | 50 µM
6 | N[C@@H]1CCN(c2c(F)cc3c(=O)c(C(=O)O)cn4c3c2Oc2ccc3ccccc3c2-4)C1 | 0.68 µM | 0.36 µM | 0.36 µM | 2.4 µM | 0.16 µM | 1.22 µM | 0.35 µM | 35 µM
7 | N[C@@H]1CCN(c2c(F)cc3c(=O)c(C(=O)O)cn4c3c2Oc2cc3ccccc3cc2-4)C1 | 0.14 µM | 0.048 µM | 0.022 µM | 0.022 µM | 0.032 µM | 0.42 µM | 0.021 µM | 15 µM
8 | O=C(O)c1cn2c3c(c(N4CCNCC4)c(F)cc3c1=O)Oc1c-2ccc2ccccc12 | 0.65 µM | 0.14 µM | 0.36 µM | 0.2 µM | 0.21 µM | 1.84 µM | 0.38 µM | > 100 µM
9 | NC1CCN(c2c(F)cc3c(=O)c(C(=O)O)cn4c3c2Oc2c-4ccc3ccccc23)C1 (stereo unspecified) | 0.04 µM | 0.017 µM | 0.03 µM | 0.022 µM | 0.018 µM | 0.55 µM | 0.027 µM | 
10 | O=C(O)c1cn2c3c(c(N4CCNCC4)c(F)cc3c1=O)Oc1cc3ccccc3cc1-2 | 0.045 µM | 0.075 µM | 6.8 µM | > 100 µM | 0.0072 µM | 0.64 µM | > 1000 µM | > 100 µM
11 | O=C(O)c1cn2c3c(c(N4CCNCC4)c(F)cc3c1=O)Oc1ccc3ccccc3c1-2 | 2.1 µM | 0.84 µM | 2 µM | 2.1 µM | 0.8 µM | 9.6 µM | 2.2 µM | > 100 µM
12 | N[C@@H]1CCN(c2c(F)cc3c(=O)c(C(=O)O)cn4c3c2Oc2c-4ccc3ccccc23)C1 | 0.02 µM | 0.03 µM | 0.026 µM | 0.013 µM | 0.034 µM | 0.24 µM | 0.005 µM | 3 µM
13 | N[C@H]1CCN(c2c(F)cc3c(=O)c(C(=O)O)cn4c3c2Oc2c-4ccc3ccccc23)C1 | 0.18 µM | 0.064 µM | 0.051 µM | 0.027 µM | 0.02 µM | 0.49 µM | 0.084 µM | 10 µM
